Sampled rows, rich in hits. Any-hit rate of the full collection: about 2.8%.
SIRT5 inh = sirtuin-5 (human) deacylase inhibition. Purified SirT5, succinyl-peptide AMC, trypsin-coupled fluorescence. inhibition, % at 15 µM. hit rate 1.1% among 330,000. AID 652115; in the data active = inhibition above about 15%; inconclusive = no clear call, values can overlap the other calls
Target sequence (Q9NXA8 whole entry, looked up): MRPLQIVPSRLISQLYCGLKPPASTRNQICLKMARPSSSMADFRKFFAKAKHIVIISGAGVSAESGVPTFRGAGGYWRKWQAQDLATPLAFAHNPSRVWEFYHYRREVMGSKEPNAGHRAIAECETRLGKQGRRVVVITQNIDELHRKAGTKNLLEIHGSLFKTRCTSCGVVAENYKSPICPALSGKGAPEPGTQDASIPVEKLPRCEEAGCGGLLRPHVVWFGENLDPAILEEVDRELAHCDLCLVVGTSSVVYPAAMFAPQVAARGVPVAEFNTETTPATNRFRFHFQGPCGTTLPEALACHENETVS
E-selectin induc = induces E-selectin expression in human endothelial cells | HUVEC E-selectin immunofluorescence imaging; normalized: neutral wells 0, TNF-alpha wells 100 | P16581 | activation, % at 7.58 µM | hit rate 0.37% among 260,000;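 active = mean E-selectin-positive cell signal at least 10% of the positive control, reached in at least 60% of replicates, without over 20% cell loss; inconclusive = no rule given, readout overlaps actives, possibly toxicity-flagged; inactive = the rest, including those meeting only one limit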
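assay system = HUVEC, human umbilical vein endothelial cells | input = 3,000 HUVEC seeded per well | medium = EGM-2 growth medium on 0.1% gelatin-coated wells | dosing = one compound dose added by pin transfer | signal = immunofluorescence imaging | read-out basis = % PE-positive cells | control set = TNF-alpha, DMSO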
DENV2 CPE = DENV2-induced cell death inhibition; CPE inhibition, % at 9.99 µM; hit rate 1.7% among 350,000; DENV2-infected cells, cytopathic effect rescue, plate reader; in the data active = CPE inhibition above about 20%, passing the limit was not always enough; inconclusive = no clear call, values can overlap the other calls; tested in BHK-21 cells;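 also: 0% = median of neutral control wells and 100% = median of positive control wells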
Active calls of the source: *; ? = inconclusive; nt = not tested or not shown.

SMILES	SIRT5 inh	E-selectin induc	DENV2 CPE
O=C(CNC(=S)NC(=O)c1ccc(F)cc1)c1ccccc1	-0.3	1.1	?
CCOc1ccc2nc(SCC(=O)NCc3ccc(OC)cc3)[nH]c2c1	26.9*	-0.1	-7.5
COc1ccc(NC(=O)Nc2ccc3c(c2)CC(=O)N([C@@H](C)CO)C[C@@H](C)[C@H](CN(C)S(=O)(=O)c2c(C)noc2C)O3)cc1	6.4	nt	17.0
O=C(Nc1ccccc1F)N1CC(=O)N2[C@H](CO)[C@@H](c3ccc(C#CC4CCCC4)cc3)[C@@H]2C1	14.9	0.0	-3.0
O=C(C[C@@H]1CC[C@H]2[C@@H](COC[C@@H](O)CN2Cc2nccs2)O1)NCc1ccc(F)cc1	-2.2	0.0	-1.4
COc1ccc(NC(=O)/C=C/c2cccc(Br)c2)cn1	-0.1	nt	9.1
COC(=O)c1c(CC[C@@H](CO)NC(=O)N[C@H](Cc2ccccc2)Cn2cc(-c3ccccc3N)nn2)oc(C(C)=O)c1C(=O)OC	3.1	nt	0.4
C[C@H]1CN([C@@H](C)CO)C(=O)Cc2cc(NC(=O)Nc3ccccc3)ccc2O[C@H]1CN(C)C	-5.5	42.4*	7.1
COc1ccc(-c2ccccc2)cc1NC(=O)[C@@H]1O[C@H](CO)[C@H](O)[C@H](O)[C@H]1O	nt	0.0	32.0*
CO[C@H]1CN(C)C(=O)c2cc(NC(=O)CC(F)(F)F)ccc2OC[C@H](C)N(C(=O)C2CCOCC2)C[C@H]1C	nt	0.0	19.4
O=C(O)CCC(=O)NCC(=O)c1ccc(F)cc1	nt	70.2*	-3.2
O=C(C1COc2ccccc2O1)N1CCN(c2ccc(F)cc2)CC1 (stereo unspecified)	-2.1	nt	nt
COc1ccc(CC(=O)Nc2ccc(/C(C)=N/NC(=O)c3ccc(OC)cc3OC)cc2)cc1	1.1	-0.2	2.4
CC1C=NC(S(=O)(=O)N2CC[C@@H]3[C@H]2c2cc(-c4ccccc4)ccc2N(C)[C@H]3CO)=N1 (stereo partly specified)	0.1	0.8	1.5
CC(C)C[C@@H](CN=[N+]=[N-])N1CCN(CC(C)C)CCC1=O	nt	-0.1	87.0*
Cc1cc(S(=O)(=O)N2CCN=C2c2ccccc2)c(C)cc1Cl	20.9*	0.0	3.4
COc1ccc(C2=NN(C(=O)CCC(=O)O)C(c3ccccc3OC)C2)cc1 (stereo unspecified)	-23.4	?	-4.2
C[C@H](O)[C@@H]1C(=O)N2CCc3c([nH]c4ccccc34)[C@@H]2C[C@@H]1N(C)Cc1ccc(Cl)cc1	-3.6	nt	1.3
CC(C)CC#Cc1ccc2c(c1)O[C@H](CN(C)C(=O)c1ccccc1)[C@@H](C)CN([C@@H](C)CO)S2(=O)=O	7.7	?	-3.9
N#C[C@H]1[C@@H](c2ccccc2-c2cccc(F)c2)[C@H](CO)N1C(=O)C1CCC1	-1.7	-0.1	-10.0
CCc1ccccc1N(C(=O)c1ccco1)C(C(=O)NC1CCCC1)c1cccnc1 (stereo unspecified)	-4.8	nt	54.5*
CC[C@]12c3[nH]c4cc(CCC(=O)N(C)C)ccc4c3CCN1C(=O)[C@@H](CC(=O)NCCC1=CCCCC1)C[C@@H]2C(=O)N1CCN(C(=O)c2ccco2)CC1	-2.6	nt	24.9*
O=C1Nc2ccccc2SC1c1ccccc1 (stereo unspecified)	-5.8	nt	25.0*
CNC[C@H]1OCCCC[C@@H](C)Oc2ccc(NS(=O)(=O)c3ccc(C)cc3)cc2C(=O)N([C@@H](C)CO)C[C@@H]1C	nt	-0.1	nt
C[C@@H]1CCCCO[C@@H](CN(C)C(=O)c2ccncc2)[C@H](C)CN([C@@H](C)CO)C(=O)c2cc(NC(=O)C3CCCCC3)ccc2O1	-1.6	-0.1	-0.1
SMILES	SIRT5 inh	E-selectin induc	DENV2 CPE
Cc1nc2cc(NC(=O)c3ccc([N+](=O)[O-])s3)ccc2s1	1.1	-0.2	72.8*
CCc1ccccc1SCc1noc(C(=O)NCC2CCCO2)c1C(=O)O (stereo unspecified)	-4.4	-0.1	nt
Cc1nc2scc(C)n2c(=O)c1S(=O)(=O)Nc1ccc(N2CCN(C(=O)C(C)C)CC2)cc1	9.9	nt	51.1*
COc1ccc(NC(=O)N(C)C[C@@H]2OCCCC[C@H](C)Oc3ccc(NS(=O)(=O)c4ccc(F)cc4)cc3C(=O)N([C@H](C)CO)C[C@H]2C)cc1	11.9	0.0	-6.5
Cc1cccc(Nc2ncnc3onc(-c4ccc(F)cc4)c23)c1C	16.1*	-0.3	15.8
Cc1ccccc1CN1CCN(CC(=O)NC(C)c2ccccc2)CC1 (stereo unspecified)	nt	nt	27.2*
COc1ccc(CN(C)C[C@@H]2Oc3ccc(NC(=O)CCN4CCOCC4)cc3CC(=O)N([C@@H](C)CO)C[C@@H]2C)cc1	2.9	-0.8	-6.5
CC1(OC(=O)CCc2ccccc2)C(=O)C=C2C=C(c3ccc(C#N)cc3)N(CC3CC3)C=C2C1=O (stereo unspecified)	-0.6	0.9	11.7
COc1ccc(-c2ccc3c(c2)O[C@@H](CN(C)Cc2ccccc2C(=O)O)[C@@H](C)CN([C@@H](C)CO)S3(=O)=O)cc1	2.7	1.5	9.2
C[C@@H]1CCCCO[C@@H](CN(C)Cc2ccccc2)[C@H](C)CN([C@H](C)CO)C(=O)c2cc(NS(=O)(=O)c3cn(C)cn3)ccc2O1	0.1	-0.2	-1.5
Cc1ccc(-c2ccc([C@H]3[C@@H](CO)N4C(=O)CN(C(=O)c5ccncc5)C[C@H]34)cc2)cc1	-3.9	-0.1	0.7
O=C(Nc1ccccc1Cl)c1cc(C2CCCCN2C(=O)OCCF)on1 (stereo unspecified)	nt	0.3	-9.7
COc1ccc(NC(=O)N(C)C[C@H]2Oc3c(NC(=O)NC4CCCCC4)cccc3C(=O)N([C@@H](C)CO)C[C@H]2C)cc1	2.5	-0.4	-7.0
Cc1ccc(S(=O)(=O)N2C[C@@H](O)COC[C@H]3O[C@H](CC(=O)N[C@H]4CCN(Cc5ccccc5)C4)CC[C@@H]32)cc1	-2.7	-0.1	-3.2
COc1ccc(CCNC(=O)CCc2ccc(S(=O)(=O)NCC(C)C)cc2)cc1	0.8	nt	1.4
C[C@@H]1CN([C@@H](C)CO)C(=O)c2cc(NS(=O)(=O)c3ccc(F)cc3)ccc2O[C@@H](C)CCCCO[C@@H]1CN(C)Cc1ccc(C(F)(F)F)cc1	-3.4	-0.1	2.9
C[C@H](CO)N1C[C@H](C)[C@H](CN(C)Cc2ccc(-c3ccccc3)cc2)Oc2c(NC(=O)c3ccc(-c4nccs4)cc3)cccc2C1=O	-1.5	-0.4	5.2
COCC(=O)N[C@H]1C=C[C@@H](CC(=O)NCc2ccc(Cl)cc2)O[C@H]1CO	nt	0.3	nt
C[C@@H]1CN([C@@H](C)CO)C(=O)c2cc(NS(=O)(=O)c3ccc(F)cc3)ccc2O[C@@H](C)CCCCO[C@@H]1CN(C)C(=O)Nc1cccc2ccccc12	-0.9	-0.3	8.8
O=C(O)CCNc1ccc(NCCC(=O)O)c2c1C(=O)c1ccccc1C2=O	17.1*	nt	-2.8
O=C1CC(c2ccc(O)c(O)c2)Oc2cc(O)cc(O)c21 (stereo unspecified)	nt	nt	-4.3
C[C@H]1CCCCO[C@H](CN(C)Cc2ccccc2)[C@@H](C)CN([C@@H](C)CO)C(=O)c2cc(NS(=O)(=O)c3ccc(F)cc3)ccc2O1	-1.3	nt	28.5*
O=C(COC(=O)C1(c2ccccc2)CC1)NNC(=O)c1ccccc1	0.6	nt	?
C[C@@H]1CN([C@@H](C)CO)C(=O)c2cc(NS(=O)(=O)c3cn(C)cn3)ccc2O[C@@H]1CN(C)C(=O)Nc1ccc(F)cc1	nt	19.4	nt
CCOC(=O)CSC1=C(C#N)C(c2sccc2C)C(C(C)=O)=C(C)N1 (stereo unspecified)	34.2*	nt	-0.3
Cc1ccc(CNC(=O)C2CCC(=O)N(CCc3ccccn3)C2)s1 (stereo unspecified)	-1.3	3.1	33.3*
C(/C=C/c1ccccn1)=C\c1ccccc1	4.6	nt	6.3
COc1ccc(NC(=O)Nc2cccc3c2O[C@H](CN(C)S(=O)(=O)c2ccccc2)[C@@H](C)CN([C@H](C)CO)C3=O)cc1	1.5	-0.7	-3.5

Compound activity: PubChem, Broad Institute
